Assay results from ChEMBL document CHEMBL4680236, “Design, synthesis and structure-activity relationships of novel 15-membered macrolides: Quinolone/quinoline-containing sidechains tethered to the C-6 position of azithromycin acylides” (Eur J Med Chem, 2020).
Values after ≈ are worked out from the molar mass of the structure shown.

How the values were obtained:
Escherichia coli [1] = experiment: Antibacterial activity against Escherichia coli JW5503-1 depletion of toIC efflux gene assessed as reduction in microbial growth; type: functional
Streptococcus pneumoniae [2] = experiment: Bactericidal activity against penicillin-susceptible Streptococcus pneumoniae PU09 harboring mef gene; type: functional
Method in brief: (§1)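 Bacteria were exposed to 1- to 8-fold their MIC of test sample, then transferred to fresh culture medium without antibacterial compound and incubated for the required time. Colonies were then counted. MBC is the lowest concentration giving a reduction in colony number of >3 Log₁₀.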

Staphylococcus aureus [3] = experiment: Ratio of MBC to MIC against MLSB/methicillin/ciprofloxacin-resistant Staphylococcus aureus PU32 harboring ermA gene; type: functional
Streptococcus pneumoniae [4] = experiment: Antibacterial activity against Erythromycin-susceptible Streptococcus pneumoniae ATCC 49619 assessed as reduction in microbial growth; type: functional
Escherichia coli [5] = experiment: Antibacterial activity against Escherichia coli JW5503-KanS depletion of toIC efflux gene assessed as reduction in microbial growth; type: functional
[6] = molecular target: T1, DNA gyrase (Escherichia coli) (UniProt P0AES6+P0AES4); experiment: Poison activity at Escherichia coli DNA gyrase assessed as stabilization of DNA cleavage complex by measuring linear plasmid DNA formation using supercoiled pBR322 incubated for 15 mins by electrophoresis relative to ciprofloxacin; type: protein-complex assay
Method in brief: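 Cleavage assay with 0.3 µg supercoiled pBR322 and 10 units E. coli gyrase. Buffer: 50 mM Tris-HCl pH 8.0, 10 mM MgCl2, 10 mM DTT, 50 µg/mL BSA, 1 mM ATP, 5 µg/mL tRNA; 37 °C, 15 min. Then 1% SDS for 5 min, then 25 mM EDTA plus 100 µg/mL proteinase K for 30 min. Phenol/chloroform extraction, then 1.2% agarose with ethidium bromide.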

Streptococcus pneumoniae [7] = experiment: Ratio of MBC to MIC against MLSB-resistant Streptococcus pneumoniae 07P390 harboring ermB; type: functional
Streptococcus pneumoniae [8] = experiment: Ratio of MBC to MIC against Erythromycin-susceptible Streptococcus pneumoniae ATCC 49619; type: functional
Streptococcus pneumoniae [9] = experiment: Bactericidal activity against Erythromycin-susceptible Streptococcus pneumoniae ATCC 49619; type: functional
Method in brief: (§2)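 Bacteria were exposed to 1- to 8-fold MIC of the sample, then transferred to fresh medium without antibacterial. After further incubation, colonies were counted. MBC was taken as the lowest concentration giving a >3 log10 reduction in colony number.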

Streptococcus pneumoniae [10] = experiment: Antibacterial activity against penicillin-susceptible Streptococcus pneumoniae PU09 harboring mef gene assessed as reduction in microbial growth; type: functional
Escherichia coli [11] = experiment: Antibacterial activity against Escherichia coli BW25113 depletion of toIC efflux gene assessed as reduction in microbial growth; type: functional
[12] = molecular target: T1, DNA gyrase (Escherichia coli); settings: time 15.0 min
Haemophilus influenzae [13] = experiment: Bactericidal activity against azithromycin-susceptible Haemophilus influenzae ATCC 49247; type: functional; method in brief: as §2
Staphylococcus aureus [14] = experiment: Antibacterial activity against MLSB/methicillin/ciprofloxacin-resistant Staphylococcus aureus PU32 harboring ermA gene assessed as reduction in microbial growth; type: functional
Streptococcus pneumoniae [15] = experiment: Bactericidal activity against MLSB-resistant Streptococcus pneumoniae 07P390 harboring ermB gene assessed as reduction in microbial growth; type: functional; method in brief: as §1
Staphylococcus aureus [16] = experiment: Antibacterial activity against MLSB/methicillin-resistant Staphylococcus aureus 15B196 assessed as reduction in microbial growth; type: functional
Staphylococcus aureus [17] = experiment: Bactericidal activity against MLSB/methicillin/ciprofloxacin-resistant Staphylococcus aureus PU32 harboring ermA gene; type: functional; method in brief: as §1
Staphylococcus aureus [18] = experiment: Antibacterial activity against MLSB/methicillin/ciprofloxacin-resistant Staphylococcus aureus PU32 harboring ermA gene assessed as reduction in microbial growth relative to ciprofloxacin; type: functional
Haemophilus influenzae [19] = experiment: Ratio of MBC to MIC against azithromycin-susceptible Haemophilus influenzae ATCC 49247; type: functional
Staphylococcus aureus [20] = experiment: Bactericidal activity against MLSB/methicillin-resistant Staphylococcus aureus 15B196; type: functional; method in brief: as §1
Staphylococcus aureus [21] = experiment: Antibacterial activity against MLSB/methicillin-resistant Staphylococcus aureus 15B196 assessed as reduction in microbial growth relative to ciprofloxacin; type: functional
Haemophilus influenzae [22] = experiment: Antibacterial activity against azithromycin-susceptible Haemophilus influenzae ATCC 49247 assessed as reduction in microbial growth; type: functional
DNA gyrase = DNA gyrase (Escherichia coli, UniProt P0AES4+P0AES6); experiment: Inhibition of Escherichia coli DNA gyrase using relaxed DNA as substrate incubated for 15 mins by ethidium bromide-based agarose gel electrophoresis; type: protein-complex assay
Method in brief: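 Supercoiling assay with relaxed pBR322 (0.3 µg), made by treating negatively supercoiled pBR322 with E. coli topoisomerase I, and 1 unit E. coli gyrase. Buffer: 50 mM Tris-HCl pH 8.0, 10 mM MgCl2, 100 mM potassium glutamate, 10 mM DTT, 50 µg/mL BSA, 1 mM ATP. Run 37 °C, 15 min, stopped with 25 mM EDTA. IC50 in µM.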

Streptococcus pneumoniae [23] = experiment: Antibacterial activity against MLSB-resistant Streptococcus pneumoniae 07P390 harboring ermB gene assessed as reduction in microbial growth; type: functional
Haemophilus influenzae [24] = experiment: Antibacterial activity against azithromycin-susceptible Haemophilus influenzae ATCC 49247 assessed as reduction in microbial growth relative to ciprofloxacin; type: functional
Streptococcus pneumoniae [25] = experiment: Ratio of MBC to MIC against penicillin-susceptible Streptococcus pneumoniae PU09; type: functional
Staphylococcus aureus [26] = experiment: Ratio of MBC to MIC against MLSB/methicillin-resistant Staphylococcus aureus 15B196; type: functional
Streptococcus pyogenes [27] = experiment: Ratio of MBC to MIC against MLSB-resistant Streptococcus pyogenes 12-206 harboring ermA gene; type: functional
Streptococcus pyogenes [28] = experiment: Bactericidal activity against MLSB-resistant Streptococcus pyogenes 12-206 harboring ermA gene; type: functional; method in brief: as §1
Streptococcus pyogenes [29] = experiment: Antibacterial activity against MLSB-resistant Streptococcus pyogenes 12-206 harboring ermA gene assessed as reduction in microbial growth; type: functional

Compound CC[C@H]1OC(=O)[C@H](C)[C@@H](OC(=O)Cc2ccccn2)[C@H](C)[C@@H](O[C@@H]2O[C@H](C)C[C@H](N(C)C)[C@H]2O)[C@](C)(OC(=O)CCN2CCN(c3cc4c(cc3F)c(=O)c(C(=O)O)cn4C3CC3)CC2)C[C@@H](C)CN(C)[C@H](C)[C@@H](O)[C@]1(C)O has an MIC (Escherichia coli [1]) of 1 µg/mL, an MBC (Streptococcus pneumoniae [2]) of 4 µg/mL (≈ 3.65 µM) and a Ratio (Staphylococcus aureus [3]) of over 8. It also gave an MIC (Streptococcus pneumoniae [4]) of 0.125 µg/mL, an MIC (Escherichia coli [5]) of 1 µg/mL and an Activity [6] of 28%. It also gave a Ratio (Streptococcus pneumoniae [7]) of 8, a Ratio (Streptococcus pneumoniae [8]) of 2 and an MBC (Streptococcus pneumoniae [9]) of 0.25 µg/mL (≈ 0.228 µM). It also gave an MIC (Streptococcus pneumoniae [10]) of 2 µg/mL, an MIC (Escherichia coli [11]) of 4 µg/mL and an EC [12] of 69.5 µM. The MBC (Haemophilus influenzae [13]) was 0.25 µg/mL (≈ 0.228 µM), the MIC (Staphylococcus aureus [14]) was 16 µg/mL and the MBC (Streptococcus pneumoniae [15]) was 32 µg/mL. The MIC (Staphylococcus aureus [16]) was 16 µg/mL, the MBC (Staphylococcus aureus [17]) was over 128 µg/mL and the “fold change (FC)” value (Staphylococcus aureus [18]) was 0.076. For the same compound, the Ratio (Haemophilus influenzae [19]) was 1, the MBC (Staphylococcus aureus [20]) was 128 µg/mL (≈ 117 µM) and the “fold change (FC)” value (Staphylococcus aureus [21]) was 9.7. The MIC (Haemophilus influenzae [22]) was 0.25 µg/mL, the IC50 (DNA gyrase) was 44.1 µM and the MIC (Streptococcus pneumoniae [23]) was 4 µg/mL. The “fold change (FC)” value (Haemophilus influenzae [24]) was 19, the Ratio (Streptococcus pneumoniae [25]) was 2 and the Ratio (Staphylococcus aureus [26]) was 8.
Compound CC[C@H]1OC(=O)[C@H](C)[C@@H](OC(=O)Cc2ccccn2)[C@H](C)[C@@H](O[C@@H]2O[C@H](C)C[C@H](N(C)C)[C@H]2O)[C@](C)(OC(=O)CCN2CCN(c3c(F)cc4c(=O)c(C(N)=O)cn(C5CC5)c4c3OC)CC2C)C[C@@H](C)CN(C)[C@H](C)[C@@H](O)[C@]1(C)O (stereo partly specified) has an MIC (Escherichia coli [1]) of 0.5 µg/mL, an MBC (Streptococcus pneumoniae [2]) of 8 µg/mL (≈ 7.03 µM) and an MIC (Streptococcus pneumoniae [4]) of 0.5 µg/mL. For the same compound, the MIC (Escherichia coli [5]) was 0.5 µg/mL, the Activity [6] was 71% and the Ratio (Streptococcus pneumoniae [7]) was 1. For the same compound, the Ratio (Streptococcus pneumoniae [8]) was 2, the MBC (Streptococcus pneumoniae [9]) was 1 µg/mL (≈ 0.878 µM) and the MIC (Streptococcus pneumoniae [10]) was 2 µg/mL. For the same compound, the MIC (Escherichia coli [11]) was 2 µg/mL, the EC [12] was 18.2 µM and the Ratio (Streptococcus pyogenes [27]) was over 8. The MBC (Streptococcus pyogenes [28]) was over 64 µg/mL, the MBC (Haemophilus influenzae [13]) was 0.5 µg/mL (≈ 0.439 µM) and the MIC (Streptococcus pyogenes [29]) was 8 µg/mL. The MIC (Staphylococcus aureus [14]) was 128 µg/mL, the MBC (Streptococcus pneumoniae [15]) was 8 µg/mL and the MIC (Staphylococcus aureus [16]) was 8 µg/mL. For the same compound, the MBC (Staphylococcus aureus [17]) was over 256 µg/mL, the “fold change (FC)” value (Staphylococcus aureus [18]) was 0.14 and the Ratio (Haemophilus influenzae [19]) was 1. For the same compound, the MBC (Staphylococcus aureus [20]) was 8 µg/mL (≈ 7.03 µM), the “fold change (FC)” value (Staphylococcus aureus [21]) was 1.2 and the MIC (Haemophilus influenzae [22]) was 0.5 µg/mL. The IC50 (DNA gyrase) was 9.6 µM, the MIC (Streptococcus pneumoniae [23]) was 8 µg/mL and the “fold change (FC)” value (Haemophilus influenzae [24]) was 36. It also gave a Ratio (Streptococcus pneumoniae [25]) of 4 and a Ratio (Staphylococcus aureus [26]) of 1.
